{"data": "Measurements from different studies", "target": "Serine/threonine-protein kinase D1 (PRKD1, Homo sapiens, UniProt Q15139)", "Residues used in one study (Q15139 1-912)": "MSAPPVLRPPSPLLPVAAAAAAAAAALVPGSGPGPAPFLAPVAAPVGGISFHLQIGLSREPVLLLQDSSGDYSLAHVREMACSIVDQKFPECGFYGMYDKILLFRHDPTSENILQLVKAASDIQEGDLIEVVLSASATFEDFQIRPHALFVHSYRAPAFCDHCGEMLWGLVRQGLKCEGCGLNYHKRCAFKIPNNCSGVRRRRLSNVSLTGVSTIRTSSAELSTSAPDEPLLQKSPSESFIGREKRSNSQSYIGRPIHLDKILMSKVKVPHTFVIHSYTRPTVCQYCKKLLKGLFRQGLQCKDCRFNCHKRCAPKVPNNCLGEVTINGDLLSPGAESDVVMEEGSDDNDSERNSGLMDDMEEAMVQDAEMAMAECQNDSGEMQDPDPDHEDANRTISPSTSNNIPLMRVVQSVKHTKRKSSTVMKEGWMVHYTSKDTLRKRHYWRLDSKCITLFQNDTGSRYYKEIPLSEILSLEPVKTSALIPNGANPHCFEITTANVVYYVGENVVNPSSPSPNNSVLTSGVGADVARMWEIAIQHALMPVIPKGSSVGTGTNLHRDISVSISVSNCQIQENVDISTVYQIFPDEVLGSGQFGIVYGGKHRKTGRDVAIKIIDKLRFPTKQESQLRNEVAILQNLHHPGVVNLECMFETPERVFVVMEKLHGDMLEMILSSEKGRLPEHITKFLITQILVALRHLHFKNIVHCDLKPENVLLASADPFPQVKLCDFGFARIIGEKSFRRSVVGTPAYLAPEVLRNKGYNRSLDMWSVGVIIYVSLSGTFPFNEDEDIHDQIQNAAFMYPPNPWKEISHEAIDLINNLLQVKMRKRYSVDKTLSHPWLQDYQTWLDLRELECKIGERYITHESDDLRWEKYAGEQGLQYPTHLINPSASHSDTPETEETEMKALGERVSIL"}
{"Compound": "Nc1ncc(-c2nc(N3CCOCC3)nc(N3CCOCC3)n2)c(C(F)F)n1", "assay": "binding, competition with immobilised ligand", "setting": "10 µM", "endpoint": "remaining binding", "result": "80%"}
{"Compound": "Cc1nn(C)cc1-c1nc2c(N3CCN(Cc4ccc(Cl)cc4)CC3)c(Cl)cnc2[nH]1", "assay": "binding, competition with immobilised ligand", "setting": "1 µM", "endpoint": "remaining binding", "result": "100%"}
{"Compound": "O=c1[nH]c2ccccc2n1C1CCN(Cc2ccc(-c3[nH]c4cc5ncnc5cc4nc3-c3ccccc3)cc2)CC1", "assay": "cell-free assay", "setting": "0.5 µM", "endpoint": "remaining signal", "result": "94.7%"}
{"Compound": "COc1ncccc1-c1cnn2ccc(N3CCN(C(=O)OC(C)C)CC3)nc12", "assay": "binding, competition with immobilised ligand", "setting": "1 µM", "endpoint": "remaining binding", "result": "100%"}
{"Compound": "Cn1cncc1[C@](O)(COc1ccc(C#N)cc1-c1ccc(OC(F)(F)F)cc1)c1ccc(C#N)cc1", "assay": "cell-free assay, competition with immobilised ligand", "setting": "1 µM", "endpoint": "remaining binding", "result": "99%"}
{"Compound": "COc1cc(Nc2ncc(F)c(Nc3ccc4c(n3)NC(=O)C(C)(C)O4)n2)cc(OC)c1OC", "assay": "binding", "setting": "10 µM", "endpoint": "inhibition", "result": "17%"}
{"Compound": "Cn1cc(-c2cccc(N3CCc4c(sc5c4CC(C)(C)C5)C3=O)c2CO)cc(Nc2ccncn2)c1=O", "assay": "enzyme activity, inhibitor", "setting": "1 µM", "endpoint": "inhibition", "result": "2%"}
{"Compound": "CC(C)(C)c1cc(C=C(C#N)C#N)cc(Br)c1O", "assay": "enzyme activity, inhibitor", "setting": "0.5 µM", "endpoint": "remaining activity", "result": "100%"}
{"Compound": "N#CC1(c2ccccn2)CCN(Cc2cc(C(=O)O)c(=O)n3ccccc23)CC1", "assay": "cell-free assay, competition with immobilised ligand", "setting": "1 µM", "endpoint": "remaining binding", "result": "87%"}
{"Compound": "Cn1cc(-c2cc(F)cc(N3CCn4c(cc5c4CCCC5)C3=O)c2CO)cc(Nc2ccc(N3CCN(C4COC4)CC3)cn2)c1=O", "assay": "enzyme activity, inhibitor", "setting": "0.1 µM", "endpoint": "inhibition", "result": "12%"}
